Bioassay records deposited in PubChem BioAssay by several laboratories.
Hits are enriched below; roughly 1.7% of the tested compounds scored in any of these assays.
TPT1 inh = Candida albicans TPT1 enzyme inhibitors, primary screen, biochemical, fluorescence polarization; recombinant caTPT1, FP RNA substrate dephosphorylation; inhibition, % at 5 µM; actives 0.81% (n = 300,000);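 active = inhibition above the mean of all tested compounds plus 3 SD, set per screening campaign, cut at about 24% in these data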
HNF4A DNA FP = change in binding of human HNF4A to DNA, primary screen, biochemical, fluorescence polarization, FITC-DNA. 1 h. AID 1224865, 2016. Hepatocyte nuclear factor 4-alpha (Homo sapiens), P41235. actives 0.3% (n = 360,000). activity change, % at 10 µM; in the data active = activity change above about 30%, passing the limit was not always enough
Rev-erbA mod = modulators of Rev-erb alpha DNA binding, primary screen, biochemical, FITC-DNA, fluorescence polarization, uHTS; Nuclear receptor subfamily 1 group D member 1 (Homo sapiens), P20393; AID 1259318, 2017; activity, % at 10 µM; actives 0.79% (n = 370,000); Rev-erbα–FITC-DNA binding, 90 min;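 active = activity above about 14%, limit read from the data; passing the limit was not always enough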
Target sequence (P20393 whole entry, looked up): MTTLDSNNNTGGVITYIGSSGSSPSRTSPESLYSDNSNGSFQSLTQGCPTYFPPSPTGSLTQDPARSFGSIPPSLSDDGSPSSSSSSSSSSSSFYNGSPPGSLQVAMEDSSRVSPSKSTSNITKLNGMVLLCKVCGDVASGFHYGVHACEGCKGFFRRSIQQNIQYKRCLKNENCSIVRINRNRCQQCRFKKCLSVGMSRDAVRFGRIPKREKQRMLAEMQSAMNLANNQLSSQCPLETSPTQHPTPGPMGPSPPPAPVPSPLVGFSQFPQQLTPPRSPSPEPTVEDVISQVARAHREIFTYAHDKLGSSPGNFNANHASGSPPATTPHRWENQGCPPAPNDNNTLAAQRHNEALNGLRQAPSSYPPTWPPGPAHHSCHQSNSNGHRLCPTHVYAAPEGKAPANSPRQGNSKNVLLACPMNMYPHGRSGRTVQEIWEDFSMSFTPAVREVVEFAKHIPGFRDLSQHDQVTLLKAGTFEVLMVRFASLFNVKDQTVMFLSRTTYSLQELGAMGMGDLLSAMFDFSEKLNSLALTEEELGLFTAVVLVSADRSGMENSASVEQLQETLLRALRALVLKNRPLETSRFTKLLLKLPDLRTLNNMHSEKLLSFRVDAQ
CSN inh = inhibitors of CSN-mediated cullin deneddylation, primary screen, biochemical, fluorescence polarization, uHTS. COP9 signalosome complex subunit 5 (Homo sapiens), Q92905. inhibition, % at 12.5 µM. Purified CSN, SCF-Nedd8-OG deneddylation. AID 651999, 2013. actives 0.38% (n = 360,000);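 active = pattern-corrected inhibition above about 35%, with an unprinted fluorescence ratio check between 0.5 and 1.5, limit read from the data, passing the limit was not always enough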
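Assay system: Purified human Csn5 enzyme expressed in HEK293T cells | Amount: Enzyme 0.24 nM | Measured by: Fluorescence polarization readout | Medium: Tris/NaCl/DTT buffer, pH 7.5 | Compound dosing: One concentration, 12.5 µM, 0.25% DMSO | Times: 90 min incubation of compound, enzyme and substrate at room temperature | Control set: no-enzyme wells high, enzyme-with-substrate wells low | Read-out: % inhibition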
caTPT1 confirm = Candida albicans TPT1 inhibitors, confirmation, biochemical, fluorescence polarization, triplicate | shares compounds with TPT1 inh | recombinant caTPT1, RNase T1 coupled | inhibition, % at 5 µM | actives 74% (n = 2,400);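 active = inhibition above the primary screen limit, the mean inhibition of all tested compounds plus 3 SD, cut at about 25% in these data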
RNase T1 counter = RNase T1 inhibitors, counter-screen for TPT1 inhibitor project, biochemical, fluorescence polarization | shares compounds with TPT1 inh | RNase T1 cleavage, 1536-well | inhibition, % at 5 µM | actives 83% (n = 2,400);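 active = inhibition above the solvent-only control well mean plus 3 SD, limit set per screening run, cut at about 23% in these data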;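 note: inhibitors block cleavage so intact labeled substrate keeps polarization high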
Each line names hits and unclear results; the compound was inactive in the other large screens (follow-up assays come after a bar, where shown); ! = not active in a repeat.

Oc1ccc2c3c1O[C@H]1c4[nH]c5ccccc5c4C[C@@]4(O)[C@@H](C2)N(CC2CC2)CC[C@]314	none
CC(C)CNC(=O)c1c(N)n(Cc2ccco2)c2nc3ccccc3nc12	TPT1 inh 28.5 | caTPT1 confirm inactive | RNase T1 counter 23.0
O=C(O)Cn1cc(C=C2C(=O)NC(=O)NC2=O)c2ccccc21	none
CCN(CC)c1ccc(/C=N/c2sc3c(c2C#N)C2CCN3CC2)c(O)c1	TPT1 inh 161.0 (no result: Rev-erbA mod) | caTPT1 confirm 145.8 | RNase T1 counter 133.0
CS(=O)(=O)CCN1CC2CCCC(C2)C1	none (no result: TPT1 inh)
CC(N)Cc1cn(Cc2ccccc2)c2ccccc12 (stereo not given)	none
COc1ccc(Cn2c(N)c(C(=O)NCc3ccco3)c3nc4ccccc4nc32)cc1OC	TPT1 inh 28.2, CSN inh 57.2 | caTPT1 confirm inactive | RNase T1 counter inactive
O=C1NC(=S)N(c2ccc(F)cc2)C(=O)/C1=C/c1ccco1	TPT1 inh 78.3 (no result: HNF4A DNA FP, Rev-erbA mod, CSN inh)
CC1([N+](=O)[O-])COP(=O)(NC2CCCC2)OC1 (stereo not given)	none (no result: TPT1 inh)
O[C@@H]1CCCN2CCc3c([nH]c4ccccc34)[C@H]12	TPT1 inh 30.3 | caTPT1 confirm inactive | RNase T1 counter 23.1
O=c1[nH]c(=O)n(CCc2ccc(F)cc2)c(O)c1C=NCCCn1ccnc1	TPT1 inh 38.9 | caTPT1 confirm 33.3 | RNase T1 counter 44.2
COc1ccc(C2SCC(=O)Nc3c2c(C)nn3C2CCOC(C)(C)C2)cc1OC (stereo not given)	TPT1 inh 26.8 | caTPT1 confirm inactive | RNase T1 counter 24.7
O=C1CN=C(c2ccccc2Cl)c2cc([N+](=O)[O-])ccc2N1	none (no result: TPT1 inh, HNF4A DNA FP, CSN inh)
O=C(O)Cn1cc(/C=C2\C(=O)NC(=O)N(c3ccc(Cl)cc3)C2=O)c2ccccc21	TPT1 inh 39.5 | caTPT1 confirm 41.9 | RNase T1 counter 52.9
CC(C)(C)N1C(=O)NC(=O)/C(=C\c2ccc3c(c2)CCN3CCCCl)C1=O	CSN inh 39.0
O=C1C(=O)c2cccc3cccc1c23	none
O=C1NC(=O)C(CCc2ccncc2)(Cc2ccc([N+](=O)[O-])cc2)C(=O)N1	TPT1 inh 28.0 | caTPT1 confirm inactive | RNase T1 counter inactive
Cc1ccc(C)c(Cn2c(C(=O)O)c(C=O)c3ccccc32)c1	TPT1 inh 123.5 | caTPT1 confirm 142.6 | RNase T1 counter 137.0
Cc1cccc(C)c1-n1nnnc1C(c1cccs1)N1CCC(n2c(=O)[nH]c3ccccc32)CC1 (stereo not given)	CSN inh 67.7 (no result: TPT1 inh)
CO[C@H]1C=CCCC=CC(=O)O[C@H]([C@H](C)C(=O)CCCC2CC(=O)NC(=O)C2)C(C)=C[C@@H](C)[C@@H]1O	none (no result: TPT1 inh)
O=Cc1c(C(=O)O)n(Cc2ccccc2F)c2ccccc12	none
C=CCn1c(O)c(C=Nc2c(C)n(C)n(-c3ccccc3)c2=O)c(=O)[nH]c1=O	TPT1 inh 38.3 | caTPT1 confirm inactive | RNase T1 counter 23.8
COC(=O)c1ccccc1N=Cc1c(O)[nH]c(=O)[nH]c1=O	none
Nc1c(C(=O)NC2CCCC2)c2nc3ccccc3nc2n1CC1CCCO1 (stereo not given)	CSN inh 46.3
Cc1cccc(C)c1-n1nnnc1C(c1cccc2ccccc12)N1CCC(n2c(=O)[nH]c3ccccc32)CC1 (stereo not given)	none (no result: TPT1 inh)
Cc1c(P(=S)(c2ccccc2)c2ccccc2)[n+]2ccccc2n1C	CSN inh 74.5! (no result: TPT1 inh)
Cc1ccc(N=CN(C)C=Nc2ccc(C)cc2C)c(C)c1	none (no result: TPT1 inh, HNF4A DNA FP, CSN inh)
CN1CCN(C(=O)COc2ccc(S(=O)(=O)Nc3ccc(F)cc3)cc2)CC1	HNF4A DNA FP 43.0
CC(C)OCCCNC(=O)c1c(N)n(Cc2cccs2)c2nc3ccccc3nc12	TPT1 inh 26.5 | caTPT1 confirm inactive | RNase T1 counter inactive
Cc1ccc(N2C(=O)NC(=O)/C(=C\c3ccoc3)C2=O)cc1	TPT1 inh 133.4, CSN inh 57.8 | caTPT1 confirm 26.8 | RNase T1 counter 36.9
CN(C)/C=C/C(=O)C(Cl)(Cl)Cl	HNF4A DNA FP 37.8
CCn1c(O)c(C=Nc2ccc(S(N)(=O)=O)cc2)c(=O)n(CC)c1=S	none
NS(=O)(=O)c1ccc(N=Cc2c(O)n(C3CCCCC3)c(=O)n(C3CCCCC3)c2=O)cc1	TPT1 inh 44.4 | caTPT1 confirm inactive | RNase T1 counter 25.0
CC(C)CCP(=O)(O)O	none (no result: TPT1 inh, HNF4A DNA FP, CSN inh)
CC[C@H]1C2CC3[C@@H]4N(C)c5ccccc5[C@]45C[C@@H](C2C5O)N3[C@@H]1O (stereo not given in full)	none (no result: TPT1 inh, HNF4A DNA FP, CSN inh)
C=CCn1cc(C=C2C(=O)NC(=O)NC2=O)c2ccccc21	TPT1 inh 24.9 | caTPT1 confirm 40.5 | RNase T1 counter 52.3
CCN1CCN(c2cc(N3CCCC3)c([N+](=O)[O-])cc2F)CC1	none
CN1C(=O)/C(=C\c2ccc(N3CCCCCC3)cc2)C(=O)NC1=S	none
O=C(NC1CCCCC1)N1Cc2cc(-c3cccc(F)c3)ccc2-n2nncc2C1	CSN inh 144.5 (no result: TPT1 inh)
COc1cc(/C=C2\C(=O)NC(=O)N(c3ccccc3)C2=O)cc(OC)c1O	TPT1 inh 50.7 | caTPT1 confirm inactive | RNase T1 counter inactive
CCN1C(=O)/C(=C/c2ccc3c(c2)CCN3CCCCl)C(=O)NC1=S	none
CC1=C2CCC3C(CC[C@]4(C)C(=O)CCC34)[C@@]2(C)CCC1=O (stereo not given in full)	none (no result: TPT1 inh, HNF4A DNA FP, CSN inh)
COc1ccc(/C=C2/C(=O)NC(=O)N(Cc3ccco3)C2=O)cc1	TPT1 inh 32.8 (no result: HNF4A DNA FP, Rev-erbA mod, CSN inh)
CCC(C)[C@H]1O[C@]2(C=C[C@@H]1C)C[C@@H]1C[C@@H](C/C=C(\C)[C@@H](O[C@@H]3C[C@H](OC)[C@H](O[C@H]4C[C@H](OC)[C@@H](O)[C@H](C)O4)[C@H](C)O3)[C@@H](C)/C=C/C=C3\CO[C@@H]4[C@H](O)C(C)=C[C@@H](C(=O)O1)[C@]34O)O2 (stereo not given in full)	none (no result: TPT1 inh, HNF4A DNA FP, CSN inh)
COC1C(O)CC(OC2CC(Oc3cc4cc5c(c(O)c4c(O)c3C)C(=O)[C@@H](OC3CC(OC4CC(OC6CC(C)(O)C(OC(C)=O)C(C)O6)C(O)C(C)O4)C(O)C(C)O3)[C@H]([C@H](OC)C(=O)C(O)[C@H](C)O)C5)OC(C)C2OC(C)=O)OC1C (stereo not given in full)	none (no result: TPT1 inh, HNF4A DNA FP, CSN inh)
